Assay [1] has as its system SK-MEL-28. Briefly: Antiproliferative activity against human SK-MEL-28 cells expressing B-Raf V600E mutant after 3 days by CellTiter-Glo assay. In kind it is functional, cell-based. In outline:
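SKMEL28 melanoma cells grown in EMEM + 10% FBS, 1% pen-strep, 1% sodium pyruvate, 37 °C, humidified 5% CO2; plated 500 cells/well. 10-point dilution 20 µM down to 0.001 µM, final DMSO 0.2%, 3 days. Total ATP read by CellTiter-Glo as cell-number surrogate. % growth inhibition vs control wells; IC50 by 4-parameter fit; mean of two experiments.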

Assay [2] deals with HFF. Briefly: Antiproliferative activity against HFF after 3 days by CellTiter-Glo assay. To be noted: Homo sapiens, 72 h. The class given is cell-based.
Assay [3] addresses T1, Serine/threonine-protein kinase B-raf (Homo sapiens, UniProt P15056, V600E). Briefly: Inhibition of B-Raf V600E mutant.
For assay [4], the target named is T1, Serine/threonine-protein kinase B-raf. Briefly: Inhibition of B-Raf V600E mutant in human SK-MEL-28 cells assessed as reduction of ERK phosphorylation after 1 hr. The class given is cell-based. In outline:
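SKMEL28 cells (EMEM + 10% FBS) plated at 20,000 cells/well; 10-point dilution 20 µM to 0.001 µM, final DMSO 0.2%, 1 h. Fixed in 3.7% formaldehyde, permeabilized with 0.1% Triton X-100. Anti-ERK and anti-phospho-ERK primaries overnight at 4 °C, IR-dye secondaries 1 h, in-cell western on LiCor Odyssey. % inhibition of ERK phosphorylation vs control; IC50 by 4-parameter fit; means of 2–5 experiments.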

For assay [5], the target named is Tyrosine-protein kinase Lyn (Homo sapiens, UniProt P07948). Briefly: Inhibition of Lyn.
Chain of Tyrosine-protein kinase Lyn (P07948 whole entry): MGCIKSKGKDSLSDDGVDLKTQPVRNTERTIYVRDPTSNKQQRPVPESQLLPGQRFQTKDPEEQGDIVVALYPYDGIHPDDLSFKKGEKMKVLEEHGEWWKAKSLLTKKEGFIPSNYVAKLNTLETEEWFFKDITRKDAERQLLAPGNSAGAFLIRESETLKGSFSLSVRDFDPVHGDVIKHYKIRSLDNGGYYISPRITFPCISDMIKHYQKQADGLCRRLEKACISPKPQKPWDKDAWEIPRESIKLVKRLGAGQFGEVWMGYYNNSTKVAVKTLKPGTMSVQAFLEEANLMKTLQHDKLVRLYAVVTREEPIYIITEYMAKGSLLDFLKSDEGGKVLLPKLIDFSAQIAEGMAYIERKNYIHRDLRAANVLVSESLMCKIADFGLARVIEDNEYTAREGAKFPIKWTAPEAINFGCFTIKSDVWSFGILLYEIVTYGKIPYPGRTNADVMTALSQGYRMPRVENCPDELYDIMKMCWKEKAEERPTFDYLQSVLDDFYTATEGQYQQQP
The target in assay [6] is Tyrosine-protein kinase Lck (Homo sapiens, UniProt P06239). Briefly: Inhibition of Lck.
Chain of Tyrosine-protein kinase Lck (P06239 whole entry): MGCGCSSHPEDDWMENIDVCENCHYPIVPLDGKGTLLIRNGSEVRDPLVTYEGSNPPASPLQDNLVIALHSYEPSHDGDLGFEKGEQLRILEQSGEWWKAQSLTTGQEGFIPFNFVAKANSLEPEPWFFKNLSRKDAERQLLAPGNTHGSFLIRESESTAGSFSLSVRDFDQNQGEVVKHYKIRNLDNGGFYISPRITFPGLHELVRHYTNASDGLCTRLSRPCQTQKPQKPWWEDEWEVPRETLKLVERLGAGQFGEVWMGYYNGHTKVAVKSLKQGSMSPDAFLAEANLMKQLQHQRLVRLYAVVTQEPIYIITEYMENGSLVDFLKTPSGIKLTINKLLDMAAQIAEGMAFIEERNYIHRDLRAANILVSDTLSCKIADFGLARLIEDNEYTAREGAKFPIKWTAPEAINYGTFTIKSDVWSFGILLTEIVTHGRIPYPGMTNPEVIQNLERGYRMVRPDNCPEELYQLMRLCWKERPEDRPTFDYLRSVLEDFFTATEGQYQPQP
In assay [7] the target is Receptor tyrosine-protein kinase erbB-4 (Homo sapiens, UniProt Q15303). Briefly: Inhibition of ErbB4.
Chain of Receptor tyrosine-protein kinase erbB-4 (Q15303 whole entry): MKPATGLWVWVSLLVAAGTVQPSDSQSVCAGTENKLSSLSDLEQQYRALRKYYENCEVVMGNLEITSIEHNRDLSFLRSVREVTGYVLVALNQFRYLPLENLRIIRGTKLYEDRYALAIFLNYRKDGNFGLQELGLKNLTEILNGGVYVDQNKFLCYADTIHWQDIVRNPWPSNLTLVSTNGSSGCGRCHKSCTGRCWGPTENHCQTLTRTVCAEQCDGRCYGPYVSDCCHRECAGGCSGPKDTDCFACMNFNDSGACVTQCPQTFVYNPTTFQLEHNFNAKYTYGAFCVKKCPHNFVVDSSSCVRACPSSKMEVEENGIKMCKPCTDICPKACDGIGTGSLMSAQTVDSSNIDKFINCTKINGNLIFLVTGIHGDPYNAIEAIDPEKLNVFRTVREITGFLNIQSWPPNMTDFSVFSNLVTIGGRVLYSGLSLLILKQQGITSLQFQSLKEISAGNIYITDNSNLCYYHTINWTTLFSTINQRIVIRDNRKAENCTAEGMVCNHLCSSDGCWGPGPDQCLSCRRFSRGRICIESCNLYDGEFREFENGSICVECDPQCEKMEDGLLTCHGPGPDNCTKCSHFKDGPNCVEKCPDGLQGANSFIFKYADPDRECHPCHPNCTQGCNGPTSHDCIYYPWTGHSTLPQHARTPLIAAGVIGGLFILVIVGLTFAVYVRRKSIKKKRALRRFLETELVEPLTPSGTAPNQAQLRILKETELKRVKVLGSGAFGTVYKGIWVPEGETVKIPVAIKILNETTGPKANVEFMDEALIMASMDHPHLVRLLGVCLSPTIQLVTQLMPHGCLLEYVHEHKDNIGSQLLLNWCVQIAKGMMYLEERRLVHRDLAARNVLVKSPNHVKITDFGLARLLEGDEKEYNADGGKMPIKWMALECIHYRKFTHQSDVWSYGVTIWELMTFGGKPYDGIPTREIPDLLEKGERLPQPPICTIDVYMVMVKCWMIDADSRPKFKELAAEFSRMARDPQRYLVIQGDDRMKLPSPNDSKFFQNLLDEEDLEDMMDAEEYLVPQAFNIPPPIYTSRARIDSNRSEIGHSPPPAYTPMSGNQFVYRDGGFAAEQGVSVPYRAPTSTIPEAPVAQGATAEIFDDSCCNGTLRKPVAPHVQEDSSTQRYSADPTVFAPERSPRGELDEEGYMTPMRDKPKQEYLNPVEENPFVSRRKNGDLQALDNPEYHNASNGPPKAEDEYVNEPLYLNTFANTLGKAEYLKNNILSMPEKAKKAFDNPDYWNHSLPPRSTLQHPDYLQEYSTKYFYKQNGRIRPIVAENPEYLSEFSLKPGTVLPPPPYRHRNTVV
The target in assay [8] is Tyrosine-protein kinase BTK (Homo sapiens, UniProt Q06187). Briefly: Inhibition of Btk.
Chain of Tyrosine-protein kinase BTK (Q06187 whole entry): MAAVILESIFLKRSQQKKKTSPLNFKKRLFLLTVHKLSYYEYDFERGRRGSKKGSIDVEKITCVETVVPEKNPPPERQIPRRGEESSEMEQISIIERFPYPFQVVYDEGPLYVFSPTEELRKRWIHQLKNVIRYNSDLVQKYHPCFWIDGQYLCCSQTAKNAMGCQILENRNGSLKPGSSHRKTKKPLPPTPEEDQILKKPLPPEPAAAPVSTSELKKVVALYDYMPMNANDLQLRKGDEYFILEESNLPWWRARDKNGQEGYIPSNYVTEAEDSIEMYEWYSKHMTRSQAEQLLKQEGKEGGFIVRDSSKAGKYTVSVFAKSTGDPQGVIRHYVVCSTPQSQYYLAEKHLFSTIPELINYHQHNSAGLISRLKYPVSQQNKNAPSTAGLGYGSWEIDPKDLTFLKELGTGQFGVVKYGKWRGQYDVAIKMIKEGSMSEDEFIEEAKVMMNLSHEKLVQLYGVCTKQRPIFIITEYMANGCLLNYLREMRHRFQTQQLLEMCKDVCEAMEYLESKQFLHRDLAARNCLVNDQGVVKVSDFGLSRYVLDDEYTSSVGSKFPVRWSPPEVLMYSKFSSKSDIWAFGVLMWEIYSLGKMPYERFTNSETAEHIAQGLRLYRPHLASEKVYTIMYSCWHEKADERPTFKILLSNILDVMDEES
In assay [9] the target is Activin receptor type-2B (Homo sapiens, UniProt Q13705). Briefly: Inhibition of ACTR-2B.
Chain of Activin receptor type-2B (Q13705 whole entry): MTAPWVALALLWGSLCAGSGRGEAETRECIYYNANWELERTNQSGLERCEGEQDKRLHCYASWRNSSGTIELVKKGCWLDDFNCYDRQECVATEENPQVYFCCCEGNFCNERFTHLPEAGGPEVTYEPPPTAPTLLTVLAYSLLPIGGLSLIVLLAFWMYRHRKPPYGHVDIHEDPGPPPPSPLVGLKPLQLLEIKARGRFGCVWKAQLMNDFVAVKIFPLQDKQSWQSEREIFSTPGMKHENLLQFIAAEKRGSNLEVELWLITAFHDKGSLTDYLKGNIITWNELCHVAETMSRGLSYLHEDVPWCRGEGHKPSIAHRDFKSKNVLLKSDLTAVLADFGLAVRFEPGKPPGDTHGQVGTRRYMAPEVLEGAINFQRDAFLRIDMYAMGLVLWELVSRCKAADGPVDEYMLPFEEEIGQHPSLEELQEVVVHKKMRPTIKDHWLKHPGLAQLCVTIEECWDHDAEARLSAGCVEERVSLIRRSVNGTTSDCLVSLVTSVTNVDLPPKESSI
Assay [10] addresses T2, TGF-beta receptor type-1 (Homo sapiens, UniProt P36897).
T2 sequence (P36897 whole entry): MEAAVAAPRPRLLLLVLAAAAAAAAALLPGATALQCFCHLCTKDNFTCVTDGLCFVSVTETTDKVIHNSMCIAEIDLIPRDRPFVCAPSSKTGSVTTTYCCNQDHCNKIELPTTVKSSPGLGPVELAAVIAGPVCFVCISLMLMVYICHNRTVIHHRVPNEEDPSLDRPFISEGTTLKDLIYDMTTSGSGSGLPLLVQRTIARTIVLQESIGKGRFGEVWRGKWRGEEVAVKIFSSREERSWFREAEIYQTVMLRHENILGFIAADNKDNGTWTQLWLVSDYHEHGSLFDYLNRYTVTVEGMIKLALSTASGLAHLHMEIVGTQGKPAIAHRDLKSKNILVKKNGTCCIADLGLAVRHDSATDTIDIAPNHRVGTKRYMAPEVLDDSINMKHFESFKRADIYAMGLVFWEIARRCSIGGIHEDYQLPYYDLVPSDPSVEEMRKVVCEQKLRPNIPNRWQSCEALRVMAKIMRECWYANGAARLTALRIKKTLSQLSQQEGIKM
Briefly: Inhibition of ALK5.

These results are taken from ChEMBL document CHEMBL1806396, “Development of potent B-RafV600E inhibitors containing an arylsulfonamide headgroup” (Bioorg Med Chem Lett, 2011).

T1 sequence (P15056 2-766 V600E limits assumed): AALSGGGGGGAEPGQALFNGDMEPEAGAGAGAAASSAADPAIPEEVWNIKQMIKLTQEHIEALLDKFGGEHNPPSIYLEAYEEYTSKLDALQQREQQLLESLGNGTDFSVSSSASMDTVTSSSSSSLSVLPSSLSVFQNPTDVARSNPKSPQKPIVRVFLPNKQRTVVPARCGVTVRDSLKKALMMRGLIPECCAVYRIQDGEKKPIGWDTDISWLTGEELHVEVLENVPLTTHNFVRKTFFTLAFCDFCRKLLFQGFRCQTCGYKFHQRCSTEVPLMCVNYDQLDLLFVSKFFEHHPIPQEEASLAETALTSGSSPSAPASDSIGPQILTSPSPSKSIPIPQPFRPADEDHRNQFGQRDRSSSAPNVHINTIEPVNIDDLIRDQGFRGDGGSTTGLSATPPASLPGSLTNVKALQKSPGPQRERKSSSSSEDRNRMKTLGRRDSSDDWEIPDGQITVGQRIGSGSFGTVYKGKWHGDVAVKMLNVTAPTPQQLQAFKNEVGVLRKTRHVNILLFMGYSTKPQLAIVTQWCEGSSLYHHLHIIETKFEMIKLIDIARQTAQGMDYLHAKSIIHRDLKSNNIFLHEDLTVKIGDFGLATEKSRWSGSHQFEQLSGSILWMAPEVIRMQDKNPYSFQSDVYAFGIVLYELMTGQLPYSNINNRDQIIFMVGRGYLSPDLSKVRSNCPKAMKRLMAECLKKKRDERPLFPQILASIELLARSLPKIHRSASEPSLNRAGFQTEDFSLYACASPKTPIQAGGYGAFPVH

As for `CC(C)c1nc(-c2ccc(F)c(NS(=O)(=O)c3c(F)cccc3F)c2)c(-c2ccnc(Nc3ccc(N4CCOCC4)nc3)n2)s1` [listing 1 of 2 here], the EC50 in assay [1] (Homo sapiens, SK-MEL-28, 72 h) turned out to be 52 nM; in assay [2], 15600 nM.
In assay [3], `CCc1nc(-c2cccc(CS(=O)(=O)c3ccccc3)c2)c(-c2ccnc(Nc3ccc(N4CCN(C(C)=O)CC4)nc3)n2)s1` returned an IC50 of 1360 nM. In addition, the EC50 is 11100 nM in assay [1] (Homo sapiens, SK-MEL-28, 72 h) and > 20000 nM in assay [4].
Consider `CN1CCc2ccc(Nc3nccc(-c4c(-c5cccc(C(=O)Nc6c(F)cccc6F)c5)nc5ccccn45)n3)cc2C1`, for which, in assay [3], the IC50 came to 12 nM. For the same compound, the EC50 in [4] was > 2200 nM.
The compound `CC(=O)N1CCN(c2ccc(Nc3nccc(-c4sc(C(C)C)nc4-c4cccc(NS(=O)(=O)c5cccc(Cl)c5)c4)n3)cn2)CC1` displayed an IC50 in assay [3] of 34 nM. Moreover, the EC50 in assay [1] (Homo sapiens, SK-MEL-28, 72 h) came to 85 nM; in assay [4] it was 21 nM.
For `CC(C)c1nc(-c2cccc(NC(=O)c3c(F)cccc3F)c2)c(-c2ccnc(Nc3ccc4c(c3)CN(C)CC4)n2)s1` the same measures were 4 nM, 2750 nM and 580 nM.
For the compound `CN1CCc2ccc(Nc3nccc(-c4c(-c5cccc(NC(=O)Nc6c(F)cccc6F)c5)nc5ccccn45)n3)cc2C1`, half-maximal inhibition in assay [3] (IC50) required 5 nM. For the same compound, the EC50 in assay [1] (Homo sapiens, SK-MEL-28, 72 h) was 6340 nM; in [4] it was > 20000 nM.
For the compound `CC(=O)N1CCN(c2ccc(Nc3nccc(-c4sc(C(C)C)nc4-c4cccc(NS(=O)(=O)c5ccccc5)c4)n3)cn2)CC1`, in assay [3], the midpoint of inhibition, the IC50, lay at 3.6 nM. Besides, the EC50 in assay [1] (Homo sapiens, SK-MEL-28, 72 h) was found to be 24 nM; in assay [4], 7 nM.
In turn, `CC(C)c1nc(-c2cc(F)cc(NS(=O)(=O)c3c(F)cccc3F)c2)c(-c2ccnc(Nc3ccc(N4CCOCC4)nc3)n2)s1` came in with an IC50 in assay [3] of 0.9 nM. The EC50 in [1] (Homo sapiens, SK-MEL-28, 72 h) is 14 nM; in assay [4], 24 nM.
In assay [3], `CC(=O)N1CCN(c2ccc(Nc3nccc(-c4sc(C(C)C)nc4-c4cccc(NS(=O)(=O)c5cccc(F)c5)c4)n3)cn2)CC1` yielded an IC50 of 0.8 nM. In addition, the EC50 was determined as 8 nM in [1] (Homo sapiens, SK-MEL-28, 72 h) and 10 nM in [4].
In the same order, the values of `CN1CCc2ccc(Nc3nccc(-c4c(-c5cccc(NC(=O)c6c(F)cccc6F)c5)nc5ccccn45)n3)cc2C1` are 9 nM, 5320 nM and > 10000 nM.
Turning to `CC(C)c1nc(-c2cccc(NS(=O)(=O)c3c(F)cccc3F)c2)c(-c2ccnc(Nc3ccc(N4CCOCC4)nc3)n2)s1`, inhibition in assay [3] was half-maximal at 1.2 nM (IC50). For the same compound, the EC50 in assay [1] (Homo sapiens, SK-MEL-28, 72 h) came out at 6 nM; in [4], 7 nM.
In the same order, the values of `CC(C)c1nc(-c2cccc(NS(=O)(=O)c3c(F)cccc3F)c2F)c(-c2ccnc(Nc3ccc(N4CCOCC4)nc3)n2)s1` are 0.5 nM, 8 nM and 11 nM.
For `CC(=O)N1CCN(c2ccc(Nc3nccc(-c4sc(C(C)C)nc4-c4cccc(NS(=O)(=O)c5ccccc5F)c4)n3)cn2)CC1` the same measures were 0.6 nM, 4 nM and 4 nM.
As to `CC(C)c1nc(-c2ccc(F)c(NS(=O)(=O)c3c(F)cccc3F)c2)c(-c2ccnc(Nc3ccc(N4CCOCC4)nc3)n2)s1` [listing 2 of 2 here], the IC50 in [5] is 10 nM; in [6] it was 10 nM; in assay [3] it was 3.8 nM; in assay [7], 10 nM; in assay [8], 10 nM; in assay [9] it was 10 nM. In assay [10], this compound yielded an IC50 of 10 nM. Further, the results for the EC50 in assay [1] (sk-mel-28) and in assay [4] were 47 nM and 23 nM, respectively.
Compound `CC(C)c1nc(-c2cccc(NS(=O)(=O)c3ccccc3)c2)c(-c2ccnc(Nc3ccc4c(c3)CN(C)CC4)n2)s1` displayed an IC50 in assay [3] of 12 nM. Further, the EC50 in [1] (Homo sapiens, SK-MEL-28, 72 h) amounted to 287 nM; in assay [4] it was 52 nM.
For the compound `CCc1nc(-c2cccc(N(C)S(=O)(=O)c3ccccc3)c2)c(-c2ccnc(Nc3ccc(N4CCN(C(C)=O)CC4)nc3)n2)s1`, in assay [3], the IC50 was determined as 1970 nM. The EC50 came to 8620 nM in assay [1] (Homo sapiens, SK-MEL-28, 72 h) and 4730 nM in assay [4].
With `CC(=O)N1CCN(c2ccc(Nc3nccc(-c4sc(C(C)C)nc4-c4cccc(NS(=O)(=O)c5c(F)cccc5F)c4)n3)cn2)CC1`, 1.3 nM corresponded to half-maximal inhibition in assay [3] (IC50). For the same compound, the EC50 came out at 12 nM in assay [1] (Homo sapiens, SK-MEL-28, 72 h) and 10 nM in assay [4].
As to `CC(=O)N1CCN(c2ccc(Nc3nccc(-c4sc(C(C)C)nc4-c4cccc(NS(=O)(=O)c5ccc(F)cc5)c4)n3)cn2)CC1`, half-maximal inhibition in [3] (IC50) required 9.5 nM. Also, the EC50 amounted to 69 nM in assay [1] (Homo sapiens, SK-MEL-28, 72 h) and 9 nM in assay [4].
`CN1CCc2ccc(Nc3nccc(-c4c(-c5cccc(NS(=O)(=O)c6ccccc6)c5)nc5ccccn45)n3)cc2C1`: in assay [3], the IC50 amounted to 132 nM. Also, the EC50 is 1110 nM in assay [1] (Homo sapiens, SK-MEL-28, 72 h) and 99 nM in assay [4].
For `CC(=O)N1CCN(c2ccc(Nc3nccc(-c4sc(C(C)C)nc4-c4cccc(NS(=O)(=O)c5cc(F)ccc5F)c4)n3)cn2)CC1` the same measures were 0.6 nM, 8 nM and 8 nM.
